From ChEMBL document CHEMBL4130408, “Photoactivation provides a mechanistic explanation for pan-assay interference behaviour of 2-aminopyrroles in lipoxygenase inhibition” (Eur J Med Chem, 2017)
Calls of active or inactive are those of the source. The calls are words filed in the database; no cut-off is given here.

T1: Polyunsaturated fatty acid lipoxygenase ALOX15 (Homo sapiens) (UniProt P16050)
T1 sequence (whole entry): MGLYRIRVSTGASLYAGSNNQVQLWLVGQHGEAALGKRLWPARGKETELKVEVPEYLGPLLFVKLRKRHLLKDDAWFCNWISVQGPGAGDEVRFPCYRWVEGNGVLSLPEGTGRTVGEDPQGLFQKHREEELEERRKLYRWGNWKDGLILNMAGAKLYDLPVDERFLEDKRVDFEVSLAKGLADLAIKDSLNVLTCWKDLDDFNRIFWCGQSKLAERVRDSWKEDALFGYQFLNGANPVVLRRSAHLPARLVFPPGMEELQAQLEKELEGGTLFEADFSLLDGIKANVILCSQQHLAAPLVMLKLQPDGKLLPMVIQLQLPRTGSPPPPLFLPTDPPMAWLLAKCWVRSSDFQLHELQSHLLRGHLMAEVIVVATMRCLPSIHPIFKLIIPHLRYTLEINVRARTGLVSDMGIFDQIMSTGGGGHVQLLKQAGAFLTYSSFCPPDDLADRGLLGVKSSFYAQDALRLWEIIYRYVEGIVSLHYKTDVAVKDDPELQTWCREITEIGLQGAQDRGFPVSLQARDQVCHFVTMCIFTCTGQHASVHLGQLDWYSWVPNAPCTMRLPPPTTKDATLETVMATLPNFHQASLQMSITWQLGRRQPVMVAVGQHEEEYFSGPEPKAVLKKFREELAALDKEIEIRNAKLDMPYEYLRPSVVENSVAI

T2: Polyunsaturated fatty acid lipoxygenase ALOX15 (Homo sapiens, UniProt P16050)
T2 sequence (P16050 whole entry): T1 sequence (whole entry)

B1: Polyunsaturated fatty acid lipoxygenase ALOX15 (Homo sapiens), P16050 (protein)
chain: T1 sequence (whole entry)

Legend:
[1] = biological target: T1, Polyunsaturated fatty acid lipoxygenase ALOX15 (Homo sapiens); test: Inhibition of recombinant human 15-LOX-1 expressed in Escherichia coli BL21(DE3) at 10 uM preincubated with UV light at 365 nm followed by measuring UV absorbance of 13(S)-HpODE at 234 nm over 16 mins; settings: TDE = time-dependent effect
How it was run: (§1)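 Light-sensitivity test: h-15-LOX-1 preincubated with inhibitor for 2, 5 and 10 min under daylight, 365 nm UV irradiation or darkness, in triplicate. Linoleic acid conversion to 13(S)-HpODE then followed at 234 nm over 16 min, relative to a no-inhibitor positive control. Buffer 25 mM HEPES pH 7.4. Experiments repeated at least twice.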

[2] = biological target: T1, Polyunsaturated fatty acid lipoxygenase ALOX15 (Homo sapiens); test: Inhibition of recombinant human 15-LOX-1 expressed in Escherichia coli BL21(DE3) at 10 uM preincubated with UV light at 254 nm for 2 to 10 mins followed by measuring UV absorbance of 13(S)-HpODE at 234 nm over 16 mins
How it was run: (§2)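 254 nm UV irradiation used as a control during preincubation of h-15-LOX-1 with inhibitor. Activity was then read as 13(S)-HpODE absorbance at 234 nm over 16 min, against a no-inhibitor control. Assay buffer 25 mM HEPES pH 7.4.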

[3] = biological target: T2, Polyunsaturated fatty acid lipoxygenase ALOX15; test: Inhibition of recombinant human 15-LOX-1 expressed in Escherichia coli BL21(DE3) using linoleic acid as substrate preincubated for 10 mins followed by substrate addition
HCC-1.2 [4] = test: Cytotoxicity against human HCC1.2 cells assessed as growth inhibition after 48 hrs by neutral red assay; type: functional; settings: for CC50: HCC-1.2, 48 h, read-out: LD50 (the source's name)
How it was run: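 HCC-1.2 hepatocarcinoma cells grown in RPMI1640 with 10% heat-inactivated FCS at 37 °C, 5% CO2. 2 × 10^5 cells/well seeded and grown 48 h. Viable cells quantified by neutral red (50 μg/mL) uptake from serum-free medium over 2 h. Dye dissolved in 1% acetic acid/70% ethanol, read as absorbance 560 minus 620 nm. Triplicate wells; three to five independent experiments; LD50 reported.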

HCC-1.2 [5] = test: Photocytotoxicity against human HCC1.2 cells assessed as decrease in cell viability at 1 to 10 uM preincubated with UV light at 365 nm for 10 mins measured after 48 hrs by neutral red assay; type: functional, cell-based
[6] = biological target: T1, Polyunsaturated fatty acid lipoxygenase ALOX15 (Homo sapiens); test: Inhibition of recombinant human 15-LOX-1 expressed in Escherichia coli BL21(DE3) assessed as residual activity at 10 uM preincubated in darkness followed by measuring UV absorbance of 13(S)-HpODE at 234 nm over 16 mins; how it was run: as §1
HCC-1.2 [7] = test: Photocytotoxicity against human HCC1.2 cells assessed as decrease in cell viability at 1 to 10 uM preincubated with day light for 10 mins measured after 48 hrs by neutral red assay; type: functional, cell-based
HCC-1.2 [8] = test: Photocytotoxicity against human HCC1.2 cells assessed as growth inhibition at 1 to 10 uM after day light irradiation for 10 mins; type: functional, cell-based
[9] = biological target: T1, Polyunsaturated fatty acid lipoxygenase ALOX15 (Homo sapiens); test: Inhibition of recombinant human 15-LOX-1 expressed in Escherichia coli BL21(DE3) at 10 uM preincubated in light followed by measuring UV absorbance of 13(S)-HpODE at 234 nm over 16 mins; settings: TDE = time-dependent effect; how it was run: as §1
[10] = biological target: T1, Polyunsaturated fatty acid lipoxygenase ALOX15 (Homo sapiens); test: Uncompetitive inhibition of recombinant human 15-LOX-1 expressed in Escherichia coli BL21(DE3) assessed as enzyme apparent Vmax at 6 uM using linoleic acid as substrate preincubated for 10 mins followed by substrate addition by Lineweaver-Burk plot analysis (reference value: 106.10 +/- 40.95 abs/hr)
[11] = biological target: T1, Polyunsaturated fatty acid lipoxygenase ALOX15 (Homo sapiens); test: Inhibition of recombinant human 15-LOX-1 expressed in Escherichia coli BL21(DE3) assessed as residual activity at 50 uM using linoleic acid as substrate preincubated for 10 mins followed by substrate addition
How it was run: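 h-15-LOX-1 (1:100 enzyme stock, 1:400 final) preincubated 10 min at room temperature with inhibitor in 25 mM HEPES pH 7.4, then linoleic acid added to 25 µM final (inhibitor 50 µM final). 13(S)-HpODE formation read as A234 over time, rate taken from linear part within first 16 min; no-inhibitor = 100%, no-enzyme = 0%. Triplicate.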

[12] = biological target: T1, Polyunsaturated fatty acid lipoxygenase ALOX15 (Homo sapiens); test: Inhibition of recombinant human 15-LOX-1 expressed in Escherichia coli BL21(DE3) assessed as residual activity at 15 uM preincubated in darkness followed by measuring UV absorbance of 13(S)-HpODE at 234 nm over 16 mins; how it was run: as §1
[13] = biological target: T1, Polyunsaturated fatty acid lipoxygenase ALOX15 (Homo sapiens); test: Uncompetitive inhibition of recombinant human 15-LOX-1 expressed in Escherichia coli BL21(DE3) assessed as enzyme apparent Vmax at 8 uM using linoleic acid as substrate preincubated for 10 mins followed by substrate addition by Lineweaver-Burk plot analysis (reference value: 106.10 +/- 40.95 abs/hr)
[14] = biological target: T1, Polyunsaturated fatty acid lipoxygenase ALOX15 (Homo sapiens); test: Inhibition of recombinant human 15-LOX-1 expressed in Escherichia coli BL21(DE3) at 15 uM preincubated with UV light at 254 nm for 2 to 10 mins followed by measuring UV absorbance of 13(S)-HpODE at 234 nm over 16 mins; how it was run: as §2
[15] = biological target: T1, Polyunsaturated fatty acid lipoxygenase ALOX15 (Homo sapiens); test: Inhibition of recombinant human 15-LOX-1 expressed in Escherichia coli BL21(DE3) at 15 uM preincubated with UV light at 365 nm followed by measuring UV absorbance of 13(S)-HpODE at 234 nm over 16 mins; settings: TDE = time-dependent effect; how it was run: as §1
[16] = biological target: T1, Polyunsaturated fatty acid lipoxygenase ALOX15 (Homo sapiens); test: Inhibition of recombinant human 15-LOX-1 expressed in Escherichia coli BL21(DE3) at 15 uM preincubated in light followed by measuring UV absorbance of 13(S)-HpODE at 234 nm over 16 mins; settings: TDE = time-dependent effect; how it was run: as §1
[17] = compound: Nc1[nH]c(C(=O)c2ccccc2)c(-c2ccc(Cl)cc2Cl)c1C(=O)c1ccc(Cl)c(Cl)c1; test: Uncompetitive inhibition of recombinant human 15-LOX-1 expressed in Escherichia coli BL21(DE3) assessed as apparent Km for substrate at 6 uM using linoleic acid as substrate preincubated for 10 mins followed by substrate addition by Lineweaver-Burk plot analysis (reference value: 32.67 +/- 12.23 uM)
[18] = compound: Nc1[nH]c(C(=O)c2ccccc2)c(-c2ccc(Cl)cc2Cl)c1C(=O)c1ccc(Cl)c(Cl)c1; test: Uncompetitive inhibition of recombinant human 15-LOX-1 expressed in Escherichia coli BL21(DE3) assessed as apparent Km for substrate at 8 uM using linoleic acid as substrate preincubated for 10 mins followed by substrate addition by Lineweaver-Burk plot analysis (reference value: 32.67 +/- 12.23 uM)

Row | Molecule | inhibition [1] | inhibition [2] | IC50 [3] [µM] | Activity (HCC-1.2 [4]) | CC50 (HCC-1.2 [4]) [µM] | Activity (HCC-1.2 [5]) | Activity [6] [%] | Activity (HCC-1.2 [7]) | Activity (HCC-1.2 [8]) | inhibition [9] | Vmax(app) [10] [abs/hr] | Activity [11] [%] | Activity [12] [%] | Vmax(app) [13] [abs/hr] | inhibition [14] | inhibition [15] | inhibition [16] | Km [17] [µM] | Km [18] [µM]
1 | Nc1[nH]c(C(=O)c2ccccc2)c(-c2ccc(Cl)cc2Cl)c1C(=O)c1cccc(Cl)c1 | Tde | inactive | 6.9 | Dose-dependent effect | 0.69 | Active | 80 | Active | Active | Tde |  |  |  |  |  |  |  |  | 
2 | Nc1[nH]c(C(=O)c2ccccc2)c(-c2ccc(Cl)cc2Cl)c1C(=O)c1ccc(Cl)c(Cl)c1 |  |  | 12.8 | Dose-dependent effect | 0.55 |  |  |  |  |  | 68.2 | 40.8 | 80 | 47.2 | inactive | Tde | Tde |  | 
3 | B1 |  |  |  |  |  |  |  |  |  |  |  |  |  |  |  |  |  | 24 | 20
